PLCg1 inh = blocks human PLC-gamma1 enzyme activity. P19174. purified PLC-gamma1, fluorogenic substrate, fluorescence. inhibition, % at 12.2 µM. 0.84% of 370,000 active; in the data active = inhibition above about 9.5%
DDE Tn6 FP inh = DD(E)-Tn6 binding inhibition, primary FP screen; P02675; Fibrin DD(E) TRITC-Tn6 fluorescence polarization displacement; inhibition, % at 8.3 µM; 0.21% of 370,000 active;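 active = inhibition above a per-campaign cutoff: mean of compounds within control limits plus 3 SD, cut at about 15% in these data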;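 note: 0% = median of all compound wells on the plate and 100% = blocking peptide control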
PLC-beta3 inh = blocks human PLC-beta3 enzyme activity | Purified PLC-beta3, fluorogenic substrate, fluorescence | Q01970 | 0.18% of 370,000 active | inhibition, % at 12.2 µM; in the data active = inhibition above about 11%;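 note: 0% = median of compound wells on plate and 100% = full blocker control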
Tn7 DDE FP = disrupts Tn7 cyclic peptide binding to fibrin D-Dimer-E complex; P02675; FP displacement of FITC-Tn7 peptide from fibrin DD(E); 0% = median of compound wells per plate; inhibition, % at 8.3 µM; 0.13% of 370,000 active; AID 720508;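 active = inhibition above the mean of compounds falling within the control limits plus 3 SD of them, cut at about 14% in these data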;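 note: 0% = plate median of compound wells and 100% = 10 µM Aha-Tn7 peptide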
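Assay system: human fibrin DD(E). Input: DD(E) 2 µM final. Medium: Tris buffer with calcium and detergent, pH 7.8. Compound dosing: single point at 8.3 µM. Timing: 10 min plus 3 h, room temperature. Technique: fluorescence polarization of the labelled Tn7 tracer. Read-out: percent inhibition. Replicates: singlicate testing.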
CendR NRP1 mod = modulators of CendR peptide binding to human neuropilin-1; FAM-RPARPAR peptide binding to NRP-1, fluorescence polarization; inhibition, % at 25 µM; 0.85% of 360,000 active;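 active = inhibition or corrected inhibition above about 18%, plus a signal ratio from 0.5 to 1.5, limit read from the data, passing the limit was not always enough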
proKLK7 act = proKLK7 (human) activation, primary screen | P49862 | purified proKLK7, EDANS-DABCYL substrate fluorescence; 100% is mature enzyme control, 0% vehicle | activation, % at 7 µM | 0.9% of 370,000 active | AID 652039;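 active = activation above the mean of all tested compounds plus 3 SD, computed per campaign excluding outliers beyond control limits, cut at about 13% in these data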
proKLK7 act conf = confirmation of human kallikrein-7 zymogen activators | purified proKLK7, EDANS-DABCYL substrate fluorescence; scaled: vehicle 0, mature enzyme 100 | activation, % at 7 µM | 68% of 3,200 active | shares compounds with proKLK7 act;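 active = activation, as change over the incubation, above the mean of all tested compounds plus 3 SD, cut at about 13% in these data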
EDANS interfere = counter-screen for kallikrein-7 activators: EDANS-DABCYL optical interference; shares compounds with proKLK7 act; EDANS-DABCYL substrate fluorescence interference, no enzyme, 4 h; solvent 0%, active enzyme control 100%; AID 686952; 80% of 3,200 active; activation, % at 7 µM;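 active = activation above the all-compound mean plus 3 SD, ignoring values outside control-based bounds, cut at about 4.8% in these data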;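 note: value is the 4 h activation minus the activation read at time zero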
K7 EDANS ctr = EDANS fluorescence interference in dose response, no enzyme | shares compounds with proKLK7 act | EDANS-DABCYL peptide fluorescence interference | EC50, µM | 20% of 250 active | AID 720493;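 active = compounds that raise the fluorescence signal in this interference counterscreen, with EC50 at or below 10 µM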;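 note: intact quenched peptide substrate alone read at 355 nm excitation and 520 nm emission; signal is fluorescence gain from T0 to T4 after four hours at room temperature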
Active calls of the source: *. Rows were chosen to be rich in hits. Some 3% of all compounds tested hit in one or more screens of this group.

What do the screens show for `CC1CCC2(CC1)CCC2NCc1ccc(Br)cc1` (configuration not stated)?
PLCg1 inh: 2.0; DDE Tn6 FP inh: 1.9; PLC-beta3 inh: 6.5; Tn7 DDE FP: -6.1

What do the screens show for `NCCNC(=O)c1c(NC(=O)c2ccccc2)sc2c1CCCC2`?
PLCg1 inh: -86.7; DDE Tn6 FP inh: 3.0; PLC-beta3 inh: -108.3; Tn7 DDE FP: 9.3; CendR NRP1 mod: -3.9; proKLK7 act: 19.2*; proKLK7 act conf: -3.0; EDANS interfere: -4.0

Results for CCOC(=O)COc1ccc(C(C)c2ccc(NC(=O)OC(C)(C)C)cc2)cc1 (configuration not stated) ?
PLCg1 inh: 1.4; DDE Tn6 FP inh: -1.4; PLC-beta3 inh: 3.3; Tn7 DDE FP: 5.8; proKLK7 act: 0.3

Results for COC(=O)[C@]12C[C@H](CC(=O)NCc3cccs3)C(=O)N(Cc3ccco3)C1=C[C@H](C1CCCC1)O[C@@H]2C ?
PLCg1 inh: 0.8; DDE Tn6 FP inh: 1.0; PLC-beta3 inh: 1.9; Tn7 DDE FP: -6.7; proKLK7 act: 0.3

What do the screens show for `CCn1ncc2c(=O)c(C(=O)c3ccccc3)c[nH]c21`?
PLCg1 inh: -14.5; DDE Tn6 FP inh: 4.0; PLC-beta3 inh: -28.1; Tn7 DDE FP: 1.2; proKLK7 act: 0.0

How did Cc1cccc(C2Nc3ccccc3C(=O)N2c2ccccc2)n1 (configuration not stated) do in these assays?
PLCg1 inh: inactive; DDE Tn6 FP inh: 1.0; PLC-beta3 inh: inactive; Tn7 DDE FP: -10.8; CendR NRP1 mod: -10.1; proKLK7 act: 19.2*; proKLK7 act conf: 40.5*; EDANS interfere: 43.4*

What do the screens show for `COc1ccc(S(=O)(=O)NCCc2cn3nc(C)c(C)nc3n2)cc1F`?
PLCg1 inh: inactive; DDE Tn6 FP inh: 3.3; PLC-beta3 inh: inactive; Tn7 DDE FP: 1.1; CendR NRP1 mod: -4.2; proKLK7 act: 20.1*; proKLK7 act conf: 72.6*; EDANS interfere: 81.2*

What do the screens show for `COc1ccc(NC(=O)c2ccc(NC(=O)CSc3nc(N)cc(=O)[nH]3)cc2)cc1`?
PLCg1 inh: 1.6; DDE Tn6 FP inh: 2.1; PLC-beta3 inh: -0.8; Tn7 DDE FP: 1.0; CendR NRP1 mod: 9.2; proKLK7 act: 23.4*; proKLK7 act conf: 17.3*; EDANS interfere: 13.8*; K7 EDANS ctr: inactive

Results for N#CCn1cc(/C=N/NC(=O)c2cc3c(ccc4ccccc43)o2)c2ccccc21 ?
PLCg1 inh: -283.0; DDE Tn6 FP inh: -7.7; PLC-beta3 inh: -384.5; Tn7 DDE FP: -0.4; CendR NRP1 mod: -8.4; proKLK7 act: 35.5*; proKLK7 act conf: -35.7; EDANS interfere: -2.6

How did CC1=NCC(C)c2c1[nH]c1ccccc21 (configuration not stated) do in these assays?
PLCg1 inh: -482.1; DDE Tn6 FP inh: -1.5; PLC-beta3 inh: inactive; Tn7 DDE FP: 2.3; CendR NRP1 mod: -8.6; proKLK7 act: 30.3*; proKLK7 act conf: 19.8*; EDANS interfere: 17.0*

How did COC(=O)[C@H](CC(C)C)N(Cc1cn(Cc2ccc(C)cc2)nn1)S(=O)(=O)c1ccccc1Br do in these assays?
PLCg1 inh: 0.6; DDE Tn6 FP inh: 0.5; PLC-beta3 inh: -0.1; Tn7 DDE FP: -6.6; proKLK7 act: 0.9

Results for O=C(Nc1ccc(Cl)cc1)Nc1ccc(Cl)c(Cl)c1 ?
PLCg1 inh: -1.2; DDE Tn6 FP inh: -1.7; PLC-beta3 inh: 0.2; Tn7 DDE FP: 5.9; proKLK7 act: 0.0

How did O=C(CCc1ccccc1)N[C@H]1[C@H](OCc2ccccc2)CCC[C@@]12C(=O)N(Cc1ccccc1)c1ccc(-c3ccsc3)cc12 do in these assays?
PLCg1 inh: 3.0; DDE Tn6 FP inh: 2.7; PLC-beta3 inh: 0.9; Tn7 DDE FP: -3.9; proKLK7 act: 0.4

What do the screens show for `Cc1cc2c([nH]c3ccccc32)c(C)n1`?
PLCg1 inh: inactive; DDE Tn6 FP inh: 2.0; PLC-beta3 inh: inactive; Tn7 DDE FP: 2.3; CendR NRP1 mod: -1.0; proKLK7 act: 33.3*; proKLK7 act conf: 28.0*; EDANS interfere: 24.6*

How did CNC(=S)NNC(=O)c1sc(-c2cc(C)on2)nc1C do in these assays?
PLCg1 inh: -95.8; DDE Tn6 FP inh: -1.3; PLC-beta3 inh: -139.2; Tn7 DDE FP: -7.3; CendR NRP1 mod: 15.1; proKLK7 act: 21.0*; proKLK7 act conf: 33.5*; EDANS interfere: 37.3*

How did O=C(NCc1nnc(SCC(=O)N2CCCC2)o1)c1ccccc1F do in these assays?
PLCg1 inh: -2.1; DDE Tn6 FP inh: -5.2; PLC-beta3 inh: -2.0; Tn7 DDE FP: 0.5; CendR NRP1 mod: -7.1; proKLK7 act: 62.0*; proKLK7 act conf: 0.4; EDANS interfere: 0.7

How did COc1cc(/C=C/c2nc3ccccc3c(=O)[nH]2)ccc1O do in these assays?
PLCg1 inh: -330.2; DDE Tn6 FP inh: -7.3; PLC-beta3 inh: -440.9; Tn7 DDE FP: -0.2; CendR NRP1 mod: -6.8; proKLK7 act: 17.0*; proKLK7 act conf: -1.0; EDANS interfere: 3.0

How did Cc1cc(NCCN2CCOCC2)n2c(nc3ccccc32)c1C#N do in these assays?
PLCg1 inh: -360.0; DDE Tn6 FP inh: -1.1; PLC-beta3 inh: -424.9; Tn7 DDE FP: 5.0; CendR NRP1 mod: -9.4; proKLK7 act: 16.0*; proKLK7 act conf: -97.2; EDANS interfere: -170.0

What do the screens show for `CCOC(=O)N1CCN(C(=O)C[C@H]2C[C@@]3(C(=O)OC)C(=C[C@H](C4CCCC4)O[C@@H]3C)N(Cc3ccc(Cl)cc3Cl)C2=O)CC1`?
PLCg1 inh: -0.6; DDE Tn6 FP inh: 6.2; PLC-beta3 inh: -1.8; Tn7 DDE FP: 6.3; proKLK7 act: 0.8

Results for CCCOc1ccc2c(=O)c(N3C(=O)c4ccccc4C3=O)c(C)oc2c1 ?
PLCg1 inh: -31.8; DDE Tn6 FP inh: -1.2; PLC-beta3 inh: -45.9; Tn7 DDE FP: 7.0; CendR NRP1 mod: 4.4; proKLK7 act: -0.9

What do the screens show for `Brc1ccc2nc(-c3ccc(CN4CCC(c5nc6ccccc6[nH]5)CC4)cc3)c(-c3ccccc3)nc2c1`?
PLCg1 inh: -8.6; DDE Tn6 FP inh: -12.7; PLC-beta3 inh: -8.9; Tn7 DDE FP: -2.4; proKLK7 act: -6.5

Results for Cc1ccc(-c2nc(C#N)c(NCCN3CCCCC3)o2)cc1 ?
PLCg1 inh: -194.5; DDE Tn6 FP inh: 2.4; PLC-beta3 inh: -290.1; Tn7 DDE FP: -6.5; CendR NRP1 mod: -13.2; proKLK7 act: 16.7*; proKLK7 act conf: 6.1; EDANS interfere: 7.2*

Screens deposited in PubChem BioAssay by several laboratories.
